The source made the active and inactive calls. The calls are words filed in the database; no cut-off is given here.
Key:
[1] = molecular target: T1, NAD-dependent protein deacetylase sirtuin-3, mitochondrial (Homo sapiens) (UniProt Q9NTG7); assay: Activation of N-terminal his-tagged human SIRT3 (114 to 380 residues) expressed in Escherichia coli assessed as fold activation at 100 uM using ACS2-acK642 as substrate in presence of NAD+; conditions: filed as activator
T1 sequence (whole entry): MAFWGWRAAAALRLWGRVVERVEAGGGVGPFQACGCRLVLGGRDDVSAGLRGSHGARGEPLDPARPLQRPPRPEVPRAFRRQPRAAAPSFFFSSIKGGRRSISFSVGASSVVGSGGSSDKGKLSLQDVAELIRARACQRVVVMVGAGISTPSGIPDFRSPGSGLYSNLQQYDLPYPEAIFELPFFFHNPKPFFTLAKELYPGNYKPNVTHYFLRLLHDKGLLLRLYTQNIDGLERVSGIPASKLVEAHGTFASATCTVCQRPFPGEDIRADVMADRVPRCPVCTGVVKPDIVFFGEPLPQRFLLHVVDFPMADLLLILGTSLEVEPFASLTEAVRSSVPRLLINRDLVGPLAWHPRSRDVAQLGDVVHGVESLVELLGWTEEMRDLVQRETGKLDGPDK
Method in brief: (§1)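 Coupled continuous enzymatic assay (nicotinamidase/GDH-linked): 1.5 µM purified Sirt3 with 50 µM ACS2-acK642 peptide and 100 µM NAD+, compound at 10 µM, 100 µM or titrated, 5% DMSO final; fold deacetylation versus no-compound control.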

[2] = molecular target: T2, NAD-dependent protein deacetylase sirtuin-1 (Homo sapiens) (UniProt Q96EB6); assay: Activation of N-terminal his-tagged human SIRT1 expressed in Escherichia coli assessed as fold activation at 10 to 100 uM using p53-acK381 as substrate in presence of NAD+; conditions: filed as activator, dose 10-100 µM
T2 sequence (whole entry): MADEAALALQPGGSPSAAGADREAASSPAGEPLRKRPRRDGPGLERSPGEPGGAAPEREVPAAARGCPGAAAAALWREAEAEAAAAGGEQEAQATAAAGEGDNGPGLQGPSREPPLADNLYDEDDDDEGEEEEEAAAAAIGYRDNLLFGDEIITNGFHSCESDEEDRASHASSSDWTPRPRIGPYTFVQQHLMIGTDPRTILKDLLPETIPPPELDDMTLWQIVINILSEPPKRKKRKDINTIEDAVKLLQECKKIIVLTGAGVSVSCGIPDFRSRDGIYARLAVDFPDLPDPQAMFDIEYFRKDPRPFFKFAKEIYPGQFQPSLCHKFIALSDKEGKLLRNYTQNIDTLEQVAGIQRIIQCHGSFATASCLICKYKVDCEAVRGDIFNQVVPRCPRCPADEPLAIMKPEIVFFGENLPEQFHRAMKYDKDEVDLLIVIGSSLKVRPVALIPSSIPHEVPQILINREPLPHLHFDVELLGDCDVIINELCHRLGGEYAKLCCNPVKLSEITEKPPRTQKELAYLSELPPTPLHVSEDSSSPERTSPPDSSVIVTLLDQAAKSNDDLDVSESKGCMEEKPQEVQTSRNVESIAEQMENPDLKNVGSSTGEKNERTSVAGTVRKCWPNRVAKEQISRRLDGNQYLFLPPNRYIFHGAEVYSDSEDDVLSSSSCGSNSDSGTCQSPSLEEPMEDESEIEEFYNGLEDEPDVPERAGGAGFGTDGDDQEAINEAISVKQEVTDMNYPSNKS
Method in brief: (§2)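 Coupled enzymatic deacylation assay (nicotinamidase/GDH-coupled, continuous): 1.5 μM recombinant Sirtuin (expressed in E. coli, Ni-NTA purified, tag removed, size-exclusion purified) with 50 μM substrate peptide and 100 μM NAD+, without or with 10 μM or 100 μM 1,4-DHP, 5% final DMSO. Activity expressed relative to no-compound control.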

[3] = molecular target: T1, NAD-dependent protein deacetylase sirtuin-3, mitochondrial (Homo sapiens); assay: Activation of N-terminal his-tagged human SIRT3 (114 to 380 residues) expressed in Escherichia coli at 100 uM using ACS2-acK642 as substrate in presence of NAD+ by Mass spectrometry assay relative to control; conditions: filed as activator
Method in brief: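 Mass-spectrometric deacetylation assay using coupled-assay components (1.5 µM Sirt3, 50 µM peptide, 100 µM NAD+, compound 100 µM) in 50 mM Na-phosphate pH 7.8 plus 0.05 µg/µL PNCA to remove nicotinamide; product and substrate peptides quantified.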

[4] = molecular target: T1, NAD-dependent protein deacetylase sirtuin-3, mitochondrial (Homo sapiens); assay: Activation of SIRT3 in human MDA-MB-231 cells assessed as increase in FdL deacetylation activity at 50 to 100 uM incubated for 3 hrs; assay type: cell-based; conditions: filed as activator, dose 50-100 µM
Method in brief: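 MDA-MB-231 cells (RPMI 1640, 10% FBS, 37 °C, 5% CO2) treated 3 h at 50 or 100 µM; 40 µg mitochondrial extract incubated with Fluor de Lys substrate 40 min 37 °C, then developer 10 min; fluorescence ex 360/em 460 nm, buffer background subtracted.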

[5] = molecular target: T1, NAD-dependent protein deacetylase sirtuin-3, mitochondrial (Homo sapiens); assay: Activation of STAT3 protein level in human MDA-MB-231 cells assessed as STAT3 protein expression incubated for 24 hrs by Western blotting; assay type: cell-based; conditions: filed as activator
[6] = molecular target: T1, NAD-dependent protein deacetylase sirtuin-3, mitochondrial (Homo sapiens); assay: Activation of SIRT3 in human MDA-MB-231 cells assessed as increase in GDH activity at 50 uM incubated for 8 hrs […]; assay type: cell-based; conditions: filed as activator
Method in brief: (§3)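 MDA-MB-231 cells given 50 µM compound for 4 h, or 4 h then re-dosed for a further 4 h; 10^6 cells lysed, supernatant mixed with glutamate/developer mix, 3 min at 37 °C, absorbance 450 nm, buffer blank subtracted; means ± SD, Student's t-test.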

[7] = molecular target: T1, NAD-dependent protein deacetylase sirtuin-3, mitochondrial (Homo sapiens); assay: Activation of SIRT3 in human MDA-MB-231 cells assessed as decrease in MnSOD-Lys68 acetylation level at 50 uM incubated for 16 hrs by Western blot analysis assay; assay type: cell-based; conditions: filed as activator
Method in brief: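 MDA-MB-231 cells (wild-type and Sirt3-knockdown) treated with 50 µM; 50 µg whole-cell lysate protein run on SDS-PAGE, blotted to PVDF, probed with anti-MnSOD-acK68 and anti-MnSOD, ECL detection; each blot done in triplicate.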

[8] = molecular target: NAD-dependent protein deacylase sirtuin-5, mitochondrial (Homo sapiens) (UniProt Q9NXA8); assay: Activation of N-terminal his-tagged human SIRT5 (34 to 302 residues) expressed in Escherichia coli assessed as fold activation at 10 to 100 uM using CPS1-succ537 as substrate in presence of NAD+; conditions: filed as activator, dose 10-100 µM; method in brief: as §2
Sequence of NAD-dependent protein deacylase sirtuin-5, mitochondrial (Homo sapiens) (Q9NXA8 37-310 limits assumed): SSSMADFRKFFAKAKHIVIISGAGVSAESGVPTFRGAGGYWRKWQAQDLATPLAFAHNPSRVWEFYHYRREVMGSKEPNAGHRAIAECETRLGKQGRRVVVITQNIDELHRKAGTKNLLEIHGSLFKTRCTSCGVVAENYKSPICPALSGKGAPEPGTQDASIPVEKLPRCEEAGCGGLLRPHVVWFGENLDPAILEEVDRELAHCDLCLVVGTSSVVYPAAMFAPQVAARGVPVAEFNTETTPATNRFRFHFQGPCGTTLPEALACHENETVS

[9] = molecular target: T3, NAD-dependent protein deacetylase sirtuin-2 (Homo sapiens) (UniProt Q8IXJ6); assay: Activation of N-terminal SUMO-tagged human SIRT2 (43 to 356 residues) expressed in Escherichia coli assessed as deacetylation of substrate by measuring fold activation at 100 uM using acetylated alpha tubulin-K2 as substrate in presence of NAD+; conditions: filed as activator; method in brief: as §2
T3 sequence (whole entry): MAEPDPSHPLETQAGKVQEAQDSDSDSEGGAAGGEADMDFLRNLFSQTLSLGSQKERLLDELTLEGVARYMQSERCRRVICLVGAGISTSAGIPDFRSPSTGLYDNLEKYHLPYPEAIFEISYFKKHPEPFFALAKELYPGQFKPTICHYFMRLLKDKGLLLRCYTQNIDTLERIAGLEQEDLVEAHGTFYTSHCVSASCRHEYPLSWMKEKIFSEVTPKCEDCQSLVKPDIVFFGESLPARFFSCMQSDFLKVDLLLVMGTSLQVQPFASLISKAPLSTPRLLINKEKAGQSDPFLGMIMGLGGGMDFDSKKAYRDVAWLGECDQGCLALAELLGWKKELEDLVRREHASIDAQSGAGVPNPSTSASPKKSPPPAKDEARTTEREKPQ

[10] = molecular target: T2, NAD-dependent protein deacetylase sirtuin-1 (Homo sapiens); assay: Activation of N-terminal his-tagged human SIRT1 expressed in Escherichia coli assessed as fold activation at 100 uM using p53-acK381 as substrate in presence of NAD+; conditions: filed as activator; method in brief: as §2
[11] = molecular target: T4, NAD-dependent protein deacetylase sirtuin-3 (Mus musculus) (UniProt Q8R104); assay: Activation of SIRT3 in mouse MEF cells assessed as fold increase in mitochondrial mass at 25 uM incubated for 24 hrs by MT-DR staining based FACS assay; assay type: cell-based; conditions: filed as activator
T4 sequence (whole entry): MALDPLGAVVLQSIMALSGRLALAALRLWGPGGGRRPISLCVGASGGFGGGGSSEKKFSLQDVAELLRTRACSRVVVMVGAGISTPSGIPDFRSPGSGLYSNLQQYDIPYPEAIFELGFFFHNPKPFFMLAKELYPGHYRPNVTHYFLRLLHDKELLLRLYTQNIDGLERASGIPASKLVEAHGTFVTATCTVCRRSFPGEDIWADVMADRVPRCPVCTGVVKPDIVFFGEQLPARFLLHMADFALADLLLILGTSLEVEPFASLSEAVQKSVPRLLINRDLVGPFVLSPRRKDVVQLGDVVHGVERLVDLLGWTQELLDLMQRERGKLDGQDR
Method in brief: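 Wild-type and Sirt3 knock-out MEFs exposed to 25 µM compound for 24 h, then stained with 10 nM MitoTracker Deep Red for 30 min at 37 °C; mitochondrial mass by FACS; mean ± SD, n = 2.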

[12] = molecular target: T1, NAD-dependent protein deacetylase sirtuin-3, mitochondrial (Homo sapiens); assay: Activation of N-terminal his-tagged human SIRT3 (114 to 380 residues) expressed in Escherichia coli using ACS2-acK642 as substrate in presence of NAD+; conditions: filed as activator; method in brief: as §1
[13] = molecular target: T1, NAD-dependent protein deacetylase sirtuin-3, mitochondrial (Homo sapiens); assay: Activation of N-terminal his-tagged human SIRT3 (114 to 380 residues) expressed in Escherichia coli assessed as fold activation at 10 to 100 uM using ACS2-acK642 as substrate in presence of NAD+; conditions: filed as activator, dose 10-100 µM; method in brief: as §1
[14] = molecular target: NAD-dependent protein deacylase sirtuin-5, mitochondrial (Homo sapiens) (UniProt Q9NXA8); assay: Activation of N-terminal his-tagged human SIRT5 (34 to 302 residues) expressed in Escherichia coli assessed as fold activation at more than 200 uM using CPS1-succ537 as substrate in presence of NAD+; conditions: filed as activator
Method in brief: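 Sirt5 desuccinylation measured by coupled enzymatic assay: 1.5 µM enzyme, 50 µM CPS1-succK537 peptide, 100 µM NAD+, 5% DMSO final; compound titrated; fold activation relative to untreated reaction.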

[15] = molecular target: T3, NAD-dependent protein deacetylase sirtuin-2 (Homo sapiens); assay: Activation of N-terminal SUMO-tagged human SIRT2 (43 to 356 residues) expressed in Escherichia coli assessed as deacetylation of substrate at 100 uM using acetylated alpha tubulin-K2 as substrate in presence of NAD+; conditions: filed as activator; method in brief: as §2
[16] = molecular target: T1, NAD-dependent protein deacetylase sirtuin-3, mitochondrial (Homo sapiens); assay: Activation of SIRT3 in human MDA-MB-231 cells assessed as increase in GDH activity at 50 uM incubated for 4 hrs […]; assay type: cell-based; conditions: filed as activator; method in brief: as §3

CCOC(=O)C1=CN(C(=O)c2ccccc2)C=C(C(=O)OCC)C1c1ccccc1
fold change (FC) [1]: 3.5
fold change (FC) [2]: 1.5
Activity [3]: 300%
Activity [4]: Active
Activity [5]: Active
Activity [6]: Active
Activity [7]: Active

CCOC(=O)C1=CN(C(=O)c2cc(OC)c(OC)c(OC)c2)C=C(C(=O)OCC)C1c1cccc(N)c1
fold change (FC) [8]: 3
fold change (FC) [9]: 2.5
fold change (FC) [10]: 4

CCOC(=O)C1=CN(Cc2ccccc2)C=C(C(=O)OCC)C1c1cnc2ccccc2c1
fold change (FC) [2]: 1.5
Activity [11]: Active

CCOC(=O)C1=CN(C(=O)c2cc(OC)c(OC)c(OC)c2)C=C(C(=O)OCC)C1c1ccccc1
Activity [12]: Active
fold change (FC) [13]: 5
Activity [3]: 400%
fold change (FC) [14]: 5
Activity [15]: Active
Activity [16]: Active

Reference: ChEMBL document CHEMBL5108071, “Potent and Specific Activators for Mitochondrial Sirtuins Sirt3 and Sirt5” (J Med Chem, 2022)
